Experimental data taken from ChEMBL document CHEMBL2169848, “Synthesis physicochemical profile and PAMPA study of new NO-donor edaravone co-drugs” (Bioorg Med Chem, 2012).
pEC50: −log10 of the molar value. The source made the active and inactive calls. No cut-off for these calls is given here.

Tests used:
[1] = Lipophilicity, log P of the compound in octanol-buffer at pH 7 by HPLC analysis; type: physicochemical
In short: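 Retention measured by isocratic RP-HPLC on an RP-amide-C16 column at 30 °C. Mobile phase was pH 7.0 phosphate buffer/methanol, 30–70%, ionic strength 20 mM; uracil used as dead-time marker. log kw extrapolated from at least four methanol ratios, each injected at least three times. Converted to logPoct via a reference line of 63 compounds.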

[2] = Half life in 5% DMSO/0.1 M KCl by RP-HPLC analysis; type: physicochemical; settings: for half-life: 5% DMSO/0.1 M KCl
In short: (§1)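 10 mM DMSO stock added to water with 0.1 M KCl to give 5% DMSO (v/v), then filtered. Room temperature. Compound followed by RP-HPLC (C18, methanol/water gradient, 240 nm), calibration 1–200 µM. Half-life from n = 3.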

[3] = Half life in human serum at 250 uM by RP-HPLC analysis; type: ADME, cell-free
In short: (§2)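 Compound added from a 10 mM methanol stock to human serum (male AB plasma) at 37 °C, final 250 µM. Aliquots taken at intervals and deproteinized with acetonitrile containing 0.1% TFA, then centrifuged and filtered. Analysed by RP-HPLC. Half-life from n = 3.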

[4] = Half life in Wistar rat liver homogenate at 200 uM by RP-HPLC analysis; type: ADME, tissue-based
In short: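 Liver from male Wistar rats (200–250 g), 20% homogenate spun at 8000g. Incubated at 37 °C in Tris-HCl/KCl 100/150 mM, pH 7.4, with 6.4 mg protein/mL, 2 mM GSH and 1 mM NADPH. Compound 200 µM final, added from a 10 mM acetonitrile stock. Aliquots deproteinized with cold acetonitrile and analysed by RP-HPLC. Half-life from n = 3.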

[5] = Half life in 0.1 M HCl/MeOH 60/40 (v/v) mixture by RP-HPLC analysis; type: physicochemical
In short: (§3)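 Methanolic compound solution (0.5 mM, 2 mL) diluted to 10 mL with 0.1 M HCl/MeOH 60/40 (v/v) and kept at 37 °C. Aliquots taken at intervals and analysed by RP-HPLC (C18, acetonitrile/water gradient, 240 nm) with calibration over 1–200 µM. Half-life from n = 3.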

Mus musculus [6] = assay: Induction of nitrite release in mouse assessed as nitrite AUC (0 to 24 hrs) at 10 mg/kg, po measured over 24 hrs by LC-MS/MS analysis; type: organism-based; set-up: time < 24 hr, dose 10 mg/kg, route oral; settings: in vivo
In short: (§4)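 Mice dosed orally at 10 mg/kg in imwitor742/tween80 50/50; blood drawn at fixed times over 24 h and precipitated with 3 volumes acetonitrile. Nitrite converted to naphtotriazole with DAN (1 mM, 10 µL per 200 µL sample) at room temperature and measured by LC-MS/MS against a 0.01-10 µM NAT calibration; basal level and conversion factor from spikes; AUC0-24h.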

Thoracic aorta [7] = assay: Vasodilatory activity in Wistar rat denuded thoracic aorta assessed as inhibition of L-phenylephrine-induced contraction; type: functional, tissue-based
In short: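 Endothelium-denuded thoracic aorta strips from male Wistar rats (180–200 g) in gassed Krebs-type buffer at 37 °C, pH 7.4. Strips equilibrated 1.5 h, then contracted with 1 µM L-phenylephrine. Cumulative concentrations added at plateau and isometric tension recorded. EC50 (±SEM) in µM from at least five experiments.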

Thoracic aorta [8] = assay: Vasodilatory activity in Wistar rat thoracic aorta assessed as inhibition of L-phenylephrine-induced contraction in presence of 1 uM 1H-[1,2,4]oxadiazolo[4,3-a]quinoxalin-1-one; type: functional, tissue-based
In short: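 Same rat aorta strip protocol with 1 µM L-phenylephrine precontraction. 1 µM ODQ was added 5 min before contraction, pre-incubating for at least 30 min before the vasodilator. Isometric recording; EC50 (±SEM) in µM from at least five experiments.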

Liver [9] = assay: Induction of nitrate production in Wistar rat liver homogenate at 200 uM by griess method; type: functional, tissue-based; settings: TDE = time-dependent effect
In short: (§5)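 Male Wistar rat liver homogenate (6.4 mg protein/mL; 2 mM GSH, 1 mM NADPH; Tris-HCl/KCl pH 7.4; 37 °C) with compound at 200 µM final. Deproteinized filtrate mixed with Griess reagent: nitrite after 10 min at 37 °C; nitrite+nitrate after VCl3 reduction, 45 min at 37 °C. Absorbance at 540 nm, calibration 1–100 µM. Expressed as %mol per mol compound, n = 3.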

Liver [10] = assay: Induction of nitrite production in Wistar rat liver homogenate at 200 uM by griess method; type: functional, tissue-based; settings: TDE = time-dependent effect; in short: as §5
Liver [11] = assay: Induction of nitrate production in Wistar rat liver homogenate at 200 uM after 5 hrs by griess method; type: functional, tissue-based; in short: as §5
[12] = Permeability of the compound by PAMPA-HDM method; type: ADME
In short: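 96-well polycarbonate filters impregnated with 5% hexadecane in hexane. Donor held compound in water with 5% DMSO and 100 mM KCl; acceptor held the same medium. Incubated at room temperature with shaking at 150 rpm for 1–6 h. Both compartments quantified by RP-HPLC. logPe and retention R calculated with correction for hydrolysis; membrane integrity checked by electrical resistance.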

Liver [13] = assay: Induction of nitrite production in Wistar rat liver homogenate at 200 uM after 5 hrs by griess method; type: functional, tissue-based; in short: as §5
[14] = Stability in 5% DMSO/0.1 M KCl by RP-HPLC analysis; type: physicochemical; in short: as §1
[15] = Stability in 0.1 M HCl/MeOH 60/40 (v/v) mixture by RP-HPLC analysis; type: physicochemical; settings: buffer; in short: as §3
Serum = assay: Stability in human serum at 250 uM by RP-HPLC analysis; type: ADME, cell-free; in short: as §2
Mus musculus [16] = assay: AUC (0 to 24 hrs) in mouse assessed isosorbide mononitrate as at 10 mg/kg, po after 24 hrs; type: ADME, organism-based, Plasma; set-up: time < 24 hr, dose 10 mg/kg, route oral; settings: in vivo; in short: as §4

SMILES	logD [1]	half-life [2] [h]	half-life at 250 µM [3] [h]	half-life at 200 µM [4] [min]	half-life [5] [h]	inhibition (Thoracic aorta [7])	pEC50 (Thoracic aorta [8])	further results
Cc1cc(OC(=O)CCCCCO[N+](=O)[O-])n(-c2ccccc2)n1	3.79	31	< 0.0167	< 1	1			
Cc1cc(OC(=O)C(C)(C)CO[N+](=O)[O-])n(-c2ccccc2)n1	3.55	36	0.0317	< 1	1.9			
Cc1cc(OC(=O)OCCCO[N+](=O)[O-])n(-c2ccccc2)n1	3.35	13	< 0.0167	< 1	1.4			AUC (Mus musculus [6]): 964 µM·min
O=C(O)c1ccc(OCC(CO[N+](=O)[O-])O[N+](=O)[O-])cc1 (configuration not stated)						Dose-dependent effect		
CC(C)(CCC(CO[N+](=O)[O-])O[N+](=O)[O-])C(=O)O (configuration not stated)						Dose-dependent effect	< 4.00	pEC50 (Thoracic aorta [7]): 5.38
Cc1cc(OC(=O)C(C)(C)CCCCO[N+](=O)[O-])n(-c2ccccc2)n1	4.3	22	0.222	2	24	Dose-dependent effect	< 4.00	Activity (Liver [9]): tde; pEC50 (Thoracic aorta [7]): 4.96; AUC (Mus musculus [6]): 1790 µM·min; Activity (Liver [10]): tde
Cc1cc(OC(=O)OCCCCCCO[N+](=O)[O-])n(-c2ccccc2)n1	4.39	25	< 0.0167	< 1	4			
O=[N+]([O-])OCCCCCCO						Dose-dependent effect	< 4.00	pEC50 (Thoracic aorta [7]): 5.82
O=C(O)c1ccc(CC(CO[N+](=O)[O-])O[N+](=O)[O-])cc1 (configuration not stated)						Dose-dependent effect	< 4.00	
CC(C)(CCCCO[N+](=O)[O-])C(=O)O						Dose-dependent effect	< 4.00	pEC50 (Thoracic aorta [7]): 5.05
Cc1cc(OC(=O)c2ccc(OCC(CO[N+](=O)[O-])O[N+](=O)[O-])cc2)n(-c2ccccc2)n1 (configuration not stated)	5.14		0.13	< 1	25			Activity (Liver [11]): Active; log Pe [12]: ND(Insoluble); t1/2 [2]: ND(Insoluble); Activity (Liver [13]): Active
CC1=NN(c2ccccc2)C(=O)C1 [EDARAVONE]	1.44							Stability [14]: Stable; Stability [15]: Stable; Stability (Serum): Stable
O=C(O)c1ccc(OCCCO[N+](=O)[O-])cc1						Dose-dependent effect		
Cc1cc(OC(=O)c2ccc(CC(CO[N+](=O)[O-])O[N+](=O)[O-])cc2)n(-c2ccccc2)n1 (configuration not stated)	4.88		0.118	< 1	8			Activity (Liver [11]): Active; log Pe [12]: ND(Insoluble); t1/2 [2]: ND(Insoluble); Activity (Liver [13]): Active
CC(C)(CO[N+](=O)[O-])C(=O)O						Dose-dependent effect	< 4.00	pEC50 (Thoracic aorta [7]): 4.89
Cc1cc(OC(=O)CCCC(CO[N+](=O)[O-])O[N+](=O)[O-])n(-c2ccccc2)n1 (configuration not stated)	3.95	10	< 0.0167	< 1	0.7			
Cc1cc(OC(=O)c2ccc(CCCO[N+](=O)[O-])cc2)n(-c2ccccc2)n1	4.76		0.0667	< 1	13			log Pe [12]: ND(Insoluble); t1/2 [2]: ND(Insoluble)
O=C(O)c1ccc(CCCO[N+](=O)[O-])cc1						Dose-dependent effect	< 4.00	
Cc1cc(OC(=O)OCCCCC(CO[N+](=O)[O-])O[N+](=O)[O-])n(-c2ccccc2)n1 (configuration not stated)	4.63	6	< 0.0167	< 1	3.1			Activity (Liver [11]): Active; Activity (Liver [13]): Active
O=C(O)CCCCCO[N+](=O)[O-]						Dose-dependent effect	< 4.00	
Cc1cc(OC(=O)C(C)(C)CCC(CO[N+](=O)[O-])O[N+](=O)[O-])n(-c2ccccc2)n1 (configuration not stated)	4.04	16	0.27	3	10	Dose-dependent effect	< 4.00	Activity (Liver [9]): tde; Activity (Liver [11]): Active; pEC50 (Thoracic aorta [7]): 5.60; Activity (Liver [10]): tde; Activity (Liver [13]): Active
O=[N+]([O-])OCCCO [ABRUCOMSTAT]						Dose-dependent effect	< 4.00	pEC50 (Thoracic aorta [7]): 5.40
O=[N+]([O-])O[C@H]1CO[C@H]2[C@@H]1OC[C@H]2O[N+](=O)[O-] [ISOSORBIDE DINITRATE]								AUC (Mus musculus [16]): 2352 µM·min
Cc1cc(OC(=O)c2ccc(OCCCO[N+](=O)[O-])cc2)n(-c2ccccc2)n1	4.74		0.0833	< 1	35			log Pe [12]: ND(Insoluble); t1/2 [2]: ND(Insoluble)
